Compounds with a hit are over-represented: about 2.2% of the library has one in this group of screens.
NR2E3 ag-1: inhibitors of NR2E3-RetCOR corepressor binding, primary screen, NR2E3 agonist project, biochemical, TR-FRET, GST-NR2E3, biotin-RetCOR; Photoreceptor-specific nuclear receptor (Homo sapiens), Q9Y5X4; 1536-well; inhibition of corepressor binding, % at 4.78 µM; actives 0.12% (n = 320,000); AID 2300, 2010;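 active = percent inhibition above the cutoff of mean plus 3 SD of all tested compounds, set per screening campaign, cut at about 20% in these data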;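 also: 0% = DMSO wells and 100% = biotin wells as full block of FRET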
Target sequence (Q9Y5X4 whole entry, looked up): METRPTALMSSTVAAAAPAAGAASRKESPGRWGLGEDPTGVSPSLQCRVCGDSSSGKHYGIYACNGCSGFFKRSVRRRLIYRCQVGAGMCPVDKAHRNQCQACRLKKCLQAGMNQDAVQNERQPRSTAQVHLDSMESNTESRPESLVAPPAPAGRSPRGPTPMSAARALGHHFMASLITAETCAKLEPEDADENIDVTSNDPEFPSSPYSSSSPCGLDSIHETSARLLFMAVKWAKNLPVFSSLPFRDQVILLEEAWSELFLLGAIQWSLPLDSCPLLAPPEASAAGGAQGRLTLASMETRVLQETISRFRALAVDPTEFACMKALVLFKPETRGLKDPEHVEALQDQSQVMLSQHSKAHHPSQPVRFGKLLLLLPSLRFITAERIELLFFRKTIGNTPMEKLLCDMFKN
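Material: NR2E3–RetCOR corepressor complex | Quantity: 1.35 nM GST-tagged NR2E3 final | Schedule: 5 h at 4 °C | Replication: Singlicate compound wells | Reagent: RetCOR corepressor, biotinylated, 7 nM | Controls: Biotin wells as high control, 0.6% DMSO wells as low control | Signal: TR-FRET, Eu(K)-anti-GST donor, streptavidin-D2 acceptor, ex 340, em 617/671 nm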
HIV Env fusion: inhibitors of HIV-1 Env-driven cell-cell fusion, primary screen, HeLa-JRFL effector, CEM21 target cells, luciferase. inhibition, % at 12.3 µM. actives 1.1% (n = 360,000). AID 651610, 2012;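 active = mean replicate inhibition score of at least 50 and every replicate individually at or above 50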;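 also: 0% = plate neutral controls and 100% = maraviroc near 300 nM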
V-ATPase pH: regulators of yeast V-ATPase proton pumping, primary screen, pHLuorin cytosolic pH fluorescence. S. cerevisiae. response, % at 10 µM. actives 0.37% (n = 350,000); in the data active = response mostly above about 7.3%, no sharp cut-off; inactive = mostly below about 5.4%; also: actives read high
GAA850 FXN act: FXN promoter activators, primary screen, cell-based, luciferase luminescence, HEK293 lucGAA850; HEK293 lucGAA850 FXN promoter luciferase reporter, 24 h; percent of 10 µM SAHA response; activation, % at 6 µM; actives 0.56% (n = 360,000); AID 540364, 2011;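 active = activation above the average of all compounds screened plus 3 SD, cutoff fixed separately per campaign, cut at about 7.5% in these data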;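 also: 0% = DMSO wells and 100% = 10 µM SAHA wells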
NR2E3 ag-2: NR2E3 agonists in two-hybrid cells, primary screen, cell-based, luminescence, CHO-S, Gal4-NCOR/VP16-NR2E3; Photoreceptor-specific nuclear receptor (Homo sapiens), Q9Y5X4; luciferase; inhibition of corepressor binding, % at 3.98 µM; actives 0.35% (n = 360,000); AID 602229, 2012;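 active = inhibition above the mean of all tested compounds plus 3 SD, cut at about 70% in these data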;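 also: 0% = DMSO with NR2E3 transfected cells and 100% = cells lacking NR2E3 construct; higher means lower luciferase signal from less NR2E3 corepressor binding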
GalR3 antagonist: GalR3 antagonists in HEK293 cells, primary screen, cell-based, fluorescence readout; inhibition, % at 3 µM; AID 651719, 2012; actives 0.44% (n = 360,000); Galanin receptor type 3 (Homo sapiens), O60755; HEK293 GalR3-CNG cAMP membrane potential fluorescence; galR3 body fused to GalR1 C-terminus;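 active = inhibition above the screen-wide average plus 3 SD, cut at about 13% in these data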;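 also: forskolin and galanin both at EC90 stimulate the cells; cAMP rise reported by CNG channel membrane potential dye signal; 0% = forskolin plus galanin with DMSO and 100% = forskolin alone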
Target sequence (O60755 1-299 limits assumed): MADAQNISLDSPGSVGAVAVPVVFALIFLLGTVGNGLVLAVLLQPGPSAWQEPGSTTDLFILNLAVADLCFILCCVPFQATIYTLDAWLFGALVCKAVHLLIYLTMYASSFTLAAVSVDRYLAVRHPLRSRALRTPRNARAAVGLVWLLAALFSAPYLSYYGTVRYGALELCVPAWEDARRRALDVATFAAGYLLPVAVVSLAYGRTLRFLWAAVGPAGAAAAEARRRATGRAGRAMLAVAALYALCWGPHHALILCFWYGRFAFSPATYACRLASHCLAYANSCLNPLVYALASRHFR
* = called active by the depositor; / = no result given; [ ] = another dose, or the depositor's remark.

SMILES | NR2E3 ag-1 | HIV Env fusion | V-ATPase pH | GAA850 FXN act | NR2E3 ag-2 | GalR3 antagonist
COc1cccc(COc2ncnc3sccc23)c1 | 0 | 5 | -2 | 0 | -30 | 0
C[C@@H]1CN([C@@H](C)CO)C(=O)c2cc(NC(=O)Nc3ccc4c(c3)OCO4)ccc2O[C@@H]1CN(C)C(=O)Nc1ccccc1 | / | -4[16.7 µM] | / | / | / | /
O=C(CSc1nnc(-c2ccc(F)cc2)c2ccccc12)NCC1CCCO1 (stereo not drawn) | 4 | -1 | 1 | 8.8* | -20 | -6
Cc1c(C(=O)NCC(C)C)sc2nc(-c3ccc(F)cc3)cn12 | 0 | -218 | 4 | 2 | -58 | /
COc1cccc(CNc2nc3cc(-c4ccc(OC)c(OC)c4)sc3c(=O)n2C)c1 | / | 60* | / | -1 | -21 | 5
CNC[C@H]1Oc2ccc(NC(=O)Nc3ccc(OC)cc3)cc2C(=O)N([C@@H](C)CO)C[C@@H]1C | / | -1[16.7 µM] | / | / | / | /
Cc1cc(/C=N/Nc2ncnc(N)c2[N+](=O)[O-])c(C)n1-c1ccccc1 | -2 | 55* | 3 | -11 | -7 | -2
O=C(C[C@H]1C[C@@H]2c3cc(NC(=O)Nc4ccccc4F)ccc3O[C@@H]2[C@@H](CO)O1)NCc1cc(F)ccc1F | / | 12[16.7 µM] | / | / | / | /
Nc1nc2c(ncn2[C@@H]2O[C@H](C(=O)NCC(c3ccccc3)c3ccccc3)[C@@H](O)[C@H]2O)c(=O)[nH]1 | / | 75* | / | / | / | -6
Cc1noc(C)c1NC(=O)N(C)C[C@H]1OCCCC[C@H](C)Oc2ccc(NC(=O)C3CCCCC3)cc2C(=O)N([C@H](C)CO)C[C@@H]1C | / | -21[16.7 µM] | / | / | / | /
COc1cccc(CN(Cc2ccccc2F)S(=O)(=O)c2ccc(S(=O)(=O)NCc3ccccc3)cc2)c1 | -1 | 68* | -1 | 5 | -4 | -2
O=C(/C=C/c1ccc(Cl)cc1)c1ccc([N+](=O)[O-])o1 | 9 | -310 | 12* | 6 | 1 | -3
Cc1ccc(S(=O)(=O)N(C)C[C@@H]2OCCCC[C@H](C)Oc3ccc(NC(=O)c4ccncc4)cc3C(=O)N([C@H](C)CO)C[C@H]2C)cc1 | / | 9[16.7 µM] | / | / | / | /
COc1ccccc1N(Cc1ccccc1)S(=O)(=O)c1cccc(C(=O)Nc2ccccn2)c1 | -2 | 28 | -1 | -5 | -19 | -2
O=C1[C@H](Cc2ccccc2)NCC=CC[C@@H](c2ccco2)N1Cc1ccccc1 | / | 33 | -2 | 0 | -18 | -6
Cc1c(N=C2C(=O)Nc3ccccc32)c(=O)n(-c2ccccc2)n1C | 0 | 5 | 9.3* | 0 | -7 | -2
C[C@@H]1CN([C@H](C)CO)C(=O)c2c(c3ccccc3n2C)-c2ccccc2CO[C@@H]1CN(C)S(=O)(=O)c1cccc(F)c1 | / | 95*[16.7 µM] | / | / | / | /
COC(=O)C[C@@H]1CC[C@@H]2[C@H](COc3ccc(NS(C)(=O)=O)cc3C(=O)N2C)O1 | / | 2[16.7 µM] | / | / | / | /
C[C@@H]1CN([C@H](C)CO)C(=O)c2cccc(NC(=O)C3CC3)c2O[C@H]1CN(C)S(C)(=O)=O | / | 13[16.7 µM] | / | / | / | /
N=c1c2c(n(Cc3ccc(Br)cc3)c3c1CCC3)CCCC2 | 2 | 70* | 4 | -5 | -2 | 0
COc1ccc(N2CCN(C(=O)Cc3nn(C)c(=O)c4ccccc34)CC2)cc1 | 2 | 61* | -2 | -4 | 3 | -1
COc1ccc(N(C(=O)CCl)C(C(=O)NC2CCCCC2)c2cccnc2)cc1 (stereo not drawn) | -4 | 51* | 15* | -11 | -12 | 3
COc1ccc(C2=NOC(Cn3nc(C(=O)NCc4cccc(Br)c4)cc3-c3ccccc3)C2)cc1 (stereo not drawn) | / | 85* | -2 | 2 | -23 | -4
CCN(CC)S(=O)(=O)c1ccc(N2CCCC2)c(NC(=O)Cc2c(F)cccc2Cl)c1 | 1 | 57* | 3 | 2 | -24 | -3
CC(C)(C)CC(=O)Nc1nnc(C(F)(F)F)s1 | -2 | -48 | 6 | -1 | 27 | -1
SMILES | NR2E3 ag-1 | HIV Env fusion | V-ATPase pH | GAA850 FXN act | NR2E3 ag-2 | GalR3 antagonist
CC(C)(C)c1ccc(C(=O)Nc2sc3c(c2C(=O)O)CCC3)cc1 | 0 | 81* | 2 | -13 | 46 | -5
O=C1CC(c2ccsc2)c2ccc3ccccc3c2N1 (stereo not drawn) | -1 | 33 | 3 | 0 | -24 | -9
Cc1onc(-c2ccccc2)c1C(=O)Nc1ccc(Br)cc1Cl | 5 | 86* | 0 | 0 | 32 | -5
COc1ccc(S(=O)(=O)NNC(=O)C23CC4CC(CC(C4)C2)C3)cc1[N+](=O)[O-] | -2 | 76* | -5 | 6 | 3 | 1
COc1ccc(S(=O)(=O)N[C@@H]2CC[C@H](CC(=O)NCCc3ccncc3)O[C@H]2CO)cc1 | / | -6[16.7 µM] | / | / | / | /
CCOC(=O)CSc1nc2ccccc2c(=O)n1CC1COc2ccccc2O1 (stereo not drawn) | 3 | 65* | -1 | 1 | -22 | -4
CN(C)CCCNC(=O)C[C@H]1C=C[C@H](NS(=O)(=O)c2ccc(F)cc2)[C@H](CO)O1 | / | -11[16.7 µM] | / | / | / | /
CCN(C(=O)C1CCN(c2nc(-c3ccc(OC)cc3)no2)CC1)c1ccc(OC)cc1 | -1 | 60* | 4 | -5 | 44 | /
C[C@H]1CN([C@@H](C)CO)C(=O)Cc2cc(N(C)C)ccc2O[C@H]1CN(C)CC1CC1 | / | 59*[16.7 µM] | / | / | / | /
Nc1c(Cl)cc2c(c1Br)Cc1ccccc1-2 | / | -4 | 3 | 0 | -29 | 2
CN(CC(=O)Nc1ccc(F)cc1)C(=O)CSc1nc2ncc(Cl)cc2[nH]1 | -2 | 7 | 74* | -1 | 14 | -2
CCOP(=O)(OCC)c1nc(-c2cccc3ccccc23)oc1NCCc1ccc(OC)cc1 | -1 | 63* | 0 | 4 | -10 | -2
COc1ccc(NC(=O)Nc2ccc3c(c2)CC(=O)N([C@H](C)CO)C[C@H](C)[C@H](CN(C)S(=O)(=O)c2cccs2)O3)cc1 | / | 70*[16.7 µM] | / | / | / | /
CCN(CC)S(=O)(=O)c1ccc(N2CCOCC2)c(NC(=O)c2ccco2)c1 | / | 58* | -1 | 2 | 6 | -5

From PubChem BioAssay
